Published values of several laboratories.
Lines come from different studies, so protocols differ.
Cell line: MOLT-4
Read-out: cell growth or viability

SMILES	assay	setting	IC50
O=C(CSc1nc2ccccc2s1)N/N=C/c1ccc(OCC(=O)Nc2cccc(Br)c2)cc1	MTS	72 h	> 100 µM
Cc1c(-c2ccc(N3CCc4cccc(C(=O)Nc5nc6ccccc6s5)c4C3)nc2C(=O)O)cnn1CC12CC3CC(C1)CC(C(=O)NCCCCCCCCCCCCNc1cccc4c1C(=O)N(C1CCC(=O)NC1=O)C4=O)(C3)C2 (centres unmarked)	MTS	48 h	0.0494 µM
COc1ccc(Nc2ncnc3c2ncn3Cc2ccc(C(=O)Nc3ccccc3N)cc2)cc1	MTT	72 h	0.61 µM
Cc1ncsc1-c1ccc([C@H](C)NC(=O)[C@@H]2C[C@@H](O)CN2C(=O)[C@@H](NC(=O)CCCCCS(=O)(=O)NC(=O)c2nc(N3CCc4cccc(C(=O)Nc5nc6ccccc6s5)c4C3)ccc2-c2cnn(CC34CC5CC(CC(C5)C3)C4)c2C)C(C)(C)C)cc1	MTS	48 h	0.004 µM
COc1ccc(Nc2ncnc3c2ncn3Cc2ccc(C(=O)NO)cc2)cc1	MTT	72 h	0.46 µM
COc1cccc2c1C(=O)c1c(O)c3c(c(O)c1C2=O)C[C@@](O)(C(=O)CO)C[C@@H]3O[C@H]1C[C@H](N)[C@H](O)[C@H](C)O1		96 h	0.00261 µM
COc1cc([C@@H]2c3cc4c(cc3[C@@H](O[C@@H]3O[C@@H]5CO[C@@H](C)O[C@H]5[C@H](O)[C@H]3O)[C@H]3COC(=O)[C@H]23)OCO4)cc(OC)c1O	MTS	72 h	0.18 µM
O=C(NO)c1ccc(Cn2cnc3c(Nc4ccc(F)c(Cl)c4)ncnc32)cc1	MTT	72 h	0.66 µM
Cc1nc(Nc2ncc(C(=O)Nc3c(C)cccc3Cl)s2)cc(N2CC[C@H](O)C2)n1	ATP luminescence	72 h	> 10 µM
CN1CCC(NC2CCc3[nH]c4c(C(N)=O)ccc(-c5ccccc5Cl)c4c3C2)CC1 (centres unmarked)		96 h	0.0187 µM
CCS(=O)(=O)NC(=O)c1nc(N2CCc3cccc(C(=O)Nc4nc5ccccc5s4)c3C2)ccc1-c1cnn(CC23CC4CC(CC(C4)C2)C3)c1C	MTS	48 h	0.0051 µM
O=C(NO)c1ccc(Cn2cnc3c(Nc4ccc(Cl)cc4)ncnc32)cc1	MTT	72 h	0.19 µM
Cc1ncsc1-c1ccc([C@H](C)NC(=O)[C@@H]2C[C@@H](O)CN2C(=O)[C@@H](NC(=O)CCCCCCS(=O)(=O)NC(=O)c2nc(N3CCc4cccc(C(=O)Nc5nc6ccccc6s5)c4C3)ccc2-c2cnn(CC34CC5CC(CC(C5)C3)C4)c2C)C(C)(C)C)cc1	MTS	48 h	0.0045 µM
O=C(CSc1nc2ccccc2s1)N/N=C/c1ccc(OCC(=O)Nc2ccc(Br)cc2)cc1	MTS	72 h	> 100 µM
